# Test results: ChEMBL document CHEMBL1152654, “Development of a highly water-soluble peptide-based human neutrophil elastase inhibitor; AE-3763 for treatment of acute organ injury” (Bioorg Med Chem, 2009)
# Activity calls are given as the source filed them. The calls are words filed in the database; no cut-off is given here.
# Experiments:
# [1] = tested on: Hamster; assay: Inhibition of human neutrophil elastase-induced lung hemorrhage in hamster at 10 mg/kg/hr, iv administered as infusion; type: functional; details: Cricetinae
# Procedure, shortened: (§1)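 Hamster lung hemorrhage induced by HNE instillation, with compound delivered by iv infusion over more than 70 min. BALF collected 1 h after HNE and centrifuged; supernatant absorbance at 414 nm used as hemorrhage measure; % inhibition reported.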
# [2] = tested on: Hamster; assay: Inhibition of human neutrophil elastase-induced lung hemorrhage in hamster at 3 mg/kg/hr, iv administered as infusion; type: functional; details: Cricetinae; procedure, shortened: as §1
# [3] = tested on: Hamster; assay: Inhibition of human neutrophil elastase-induced lung hemorrhage in hamster at 1 mg/kg/hr, iv administered as infusion; type: functional; details: Cricetinae; procedure, shortened: as §1
# [4] = tested on: Hamster; assay: Inhibition of human neutrophil elastase-induced lung hemorrhage in hamster at 3 mg/kg, iv administered as bolus dose; type: functional; details: Cricetinae
# Procedure, shortened: (§2)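 Hamster lung hemorrhage induced by HNE instillation; compound given as iv bolus. One hour after HNE, BALF collected and centrifuged; supernatant absorbance at 414 nm taken as hemorrhage; % inhibition reported.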
# [5] = tested on: Hamster; assay: Inhibition of human neutrophil elastase-induced lung hemorrhage in hamster at 30 mg/kg, iv administered as bolus dose; type: functional; details: Cricetinae; procedure, shortened: as §2
# [6] = tested on: Hamster; assay: Inhibition of human neutrophil elastase-induced lung hemorrhage in hamster at 10 mg/kg, iv administered as bolus dose; type: functional; details: Cricetinae; procedure, shortened: as §2
# [7] = species: Mus musculus; details: C3H/HeN, 10 to 100 mg/kg
# [8] = Aqueous solubility in water; type: physicochemical
# [9] = tested on: Hamster; assay: Inhibition of human neutrophil elastase-induced lung hemorrhage in iv dosed hamster administered as bolus dose; type: functional; details: Cricetinae; procedure, shortened: as §2
# [10] = tested on: Hamster; assay: Inhibition of human neutrophil elastase-induced lung hemorrhage in iv dosed hamster administered as infusion; type: functional, Cricetinae; procedure, shortened: as §1
# [11] = tested on: Hamster; assay: Antiinflammatory activity in iv dosed hamster assessed as inhibition of LPS-induced lung edema; type: functional, Cricetinae
# Procedure, shortened: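 Hamsters given LPS intratracheally; jugular-vein infusion started immediately after LPS and continued up to 6 h. Whole-lung wet weight measured at 6 h after LPS and corrected for each animal's body weight.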
# [12] = tested on: Mus musculus; assay: Toxicity in mouse assessed as overt effects up to 300 mg/kg, iv; type: organism-based; design: dose 300 mg/kg, route intravenous; details: in vivo
Structure (SMILES),inhibition in vivo at 10 mg/kg/hr [1],inhibition in vivo at 3 mg/kg/hr [2],inhibition in vivo at 1 mg/kg/hr [3],inhibition in vivo at 3 mg/kg [4],inhibition in vivo at 10 mg/kg [6],other results
CC(C)[C@H](NC(=O)[C@@H]1CCCN1C(=O)[C@@H](NC(=O)Cn1ccc(=O)n(CC(=O)O)c1=O)C(C)C)C(=O)C(=O)NCc1ccccc1,90%,78%,32%,,,
Cc1cn(CC(=O)N[C@H](C(=O)N2CCC[C@H]2C(=O)N[C@H](C(=O)c2nc3ccccc3o2)C(C)C)C(C)C)c(=O)n(CC(=O)O)c1=O,56%,38%,33%,39%,70%,inhibition in vivo at 30 mg/kg [5]: 92%
CC(C)[C@H](NC(=O)[C@@H]1CCCN1C(=O)[C@@H](NC(=O)CN1C(=O)N(CC(=O)O)C(C)(C)C1=O)C(C)C)C(=O)c1nc2ccccc2o1,,,,20%,59%,
CC(C)[C@H](NC(=O)[C@@H]1CCCN1C(=O)[C@@H](NC(=O)Cn1c(=O)ccn(CC(=O)O)c1=O)C(C)C)C(=O)c1nc2ccccc2o1,,,,34%,47%,inhibition in vivo at 30 mg/kg [5]: 94%
CC(C)[C@H](NC(=O)[C@@H]1CCCN1C(=O)[C@@H](NC(=O)Cn1ccc(=O)n(CC(=O)O)c1=O)C(C)C)C(=O)c1nc2ccccc2o1,93%,62%,50%,24%,66%,inhibition in vivo at 30 mg/kg [5]: 97%
CC(C)[C@H](NC(=O)[C@@H]1CCCN1C(=O)[C@@H](NC(=O)CN1CCN(CC(=O)O)CC1)C(C)C)C(=O)c1nc2ccccc2o1,87%,48%,34%,44%,70%,
CC(C)[C@H](NC(=O)[C@@H]1CCCN1C(=O)[C@@H](NC(=O)CN1C(=O)N(CC(=O)O)C(=O)C1(C)C)C(C)C)C(=O)c1nc2ccccc2o1,,,,40%,42%,
CC(C)[C@H](NC(=O)Cn1ccc(=O)n(CC(=O)O)c1=O)C(=O)N1CCC[C@H]1C(=O)N[C@H](C(=O)C(F)(F)F)C(C)C (mixture of isomers),79%,7.6%,-1.2%,,,
CC(C)[C@H](NC(=O)[C@@H]1CCCN1C(=O)[C@@H](NC(=O)CN1CCN(CC(=O)O)C(=O)C1=O)C(C)C)C(=O)c1nc2ccccc2o1,95%,76%,41%,57%,88%,
COC(=O)C(=O)[C@@H](NC(=O)[C@@H]1CCCN1C(=O)[C@@H](NC(=O)Cn1ccc(=O)n(CC(=O)O)c1=O)C(C)C)C(C)C,94%,43%,32%,,,
CC(C)[C@H](NC(=O)[C@@H]1CCCN1C(=O)[C@@H](NC(=O)CN1CC(=O)N(CC(=O)O)CC1=O)C(C)C)C(=O)c1nc2ccccc2o1,90%,73%,55%,20%,67%,
CC(C)[C@H](NC(=O)[C@@H]1CCCN1C(=O)[C@@H](NC(=O)CN1CC(=O)N(CC(=O)O)C1=O)C(C)C)C(=O)c1nc2ccccc2o1,78%,44%,-7%,32%,67%,inhibition in vivo at 30 mg/kg [5]: 91%
CC(C)[C@H](NC(=O)CN1CCN(CC(=O)O)C1=O)C(=O)N1CCC[C@H]1C(=O)N[C@H](C(=O)C(F)(F)F)C(C)C,97%,84%,45%,,,inhibition [7]: Active; solubility [8]: > 1000 mg/mL; ED50 [9]: 1.2 mg/kg; ED50 [10]: 0.42 mg/kg/h; MED [11]: 3 mg/kg/h; Activity [12]: Non-toxic
CC(C)[C@H](NC(=O)[C@@H]1CCCN1C(=O)[C@@H](NC(=O)CN1CCN(CC(=O)O)C1=O)C(C)C)C(=O)c1nc2ccccc2o1,90%,31%,25%,22%,68%,
CC(C)[C@H](NC(=O)[C@@H]1CCCN1C(=O)[C@@H](NC(=O)Cn1ncc(=O)n(CC(=O)O)c1=O)C(C)C)C(=O)c1nc2ccccc2o1,,,,14%,33%,
Cc1nn(CC(=O)N[C@H](C(=O)N2CCC[C@H]2C(=O)N[C@H](C(=O)c2nc3ccccc3o2)C(C)C)C(C)C)c(=O)n(CC(=O)O)c1=O,,,,,48%,
CC(C)[C@H](NC(=O)[C@@H]1CCCN1C(=O)[C@@H](NC(=O)CN1CCN(CC(=O)O)C(=O)C1=O)C(C)C)C(=O)C(=O)NCc1ccccc1,89%,47%,31%,,,
CC(C)[C@H](NC(=O)[C@@H]1CCCN1C(=O)[C@@H](NC(=O)CN1CCC(=O)N(CC(=O)O)C1=O)C(C)C)C(=O)c1nc2ccccc2o1,,,,38%,34%,
CC(C)[C@H](NC(=O)[C@@H]1CCCN1C(=O)[C@@H](NC(=O)COc1ccc(OCC(=O)O)cc1)C(C)C)C(=O)c1nc2ccccc2o1,,,,,38%,inhibition in vivo at 30 mg/kg [5]: 56%
CC(C)[C@H](NC(=O)[C@@H]1CCCN1C(=O)[C@@H](NC(=O)CN1C(=O)CN(CC(=O)O)C1=O)C(C)C)C(=O)c1nc2ccccc2o1,53%,57%,39%,37%,72%,inhibition in vivo at 30 mg/kg [5]: 81%
COC(=O)C(=O)[C@@H](NC(=O)[C@@H]1CCCN1C(=O)[C@@H](NC(=O)CN1CCN(CC(=O)O)C(=O)C1=O)C(C)C)C(C)C,94%,48%,,,,
